Results as given in ChEMBL document CHEMBL3758146, “Synthesis and biological evaluation of quinazolin-4(3H)-one derivatives bearing dithiocarbamate side chain at C2-position as potential antitumor agents” (Eur J Med Chem, 2016).
The source made the active and inactive calls. No cut-off for these calls is given here.

Legend:
MCF7 [1] = experiment: Cytotoxicity against human MCF7 cells assessed as growth inhibition after 48 hrs by sulforhodamine B assay; assay type: functional, cell-based; details: MCF7, 48 h
CA46 = experiment: Cytotoxicity against human CA46 cells assessed as growth inhibition after 24 hrs by coulter counter analysis; assay type: functional, cell-based; details: CA46, 24 h
MCF7 [2] = experiment: Antiproliferative activity against human MCF7 cells after 72 hrs by MTS assay; assay type: functional, cell-based; details: MCF7, 72 h
Summary of the method: (§1)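 MTS (CellTiter 96 AQueous One) read-out after 72 h exposure; compounds first screened at 50 µM, with ≥50% inhibition versus vehicle-treated cells counted as active. Actives were then tested at various concentrations to give IC50 (concentration causing 50% proliferation inhibition). Triplicate wells, three independent experiments, mean ± SD. 5-FU as positive control.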

HeLa = experiment: Antiproliferative activity against human HeLa cells after 72 hrs by MTS assay; assay type: functional, cell-based; summary of the method: as §1
A549 = experiment: Antiproliferative activity against human A549 cells after 72 hrs by MTS assay; assay type: functional, cell-based; details: A549, 72 h; summary of the method: as §1
HT-29 [3] = experiment: Antiproliferative activity against human HT-29 cells after 72 hrs by MTS assay; assay type: functional, cell-based; details: HT-29, 72 h; summary of the method: as §1
[4] = Antiproliferative activity against human HCT116 cells after 72 hrs by MTS assay; assay type: functional, cell-based; details: HCT-116, 72 h; summary of the method: as §1
HT-29 [5] = experiment: Induction of spindle assembly checkpoint in human HT-29 cells assessed as mitotic index after 16 hrs by immunostaining assay (reference value: 2.87 +/- 0.82); assay type: functional
HT-29 [6] = experiment: Induction of spindle assembly checkpoint in human HT-29 cells assessed as mitotic index after 2 hrs by immunostaining assay (reference value: 2.47 +/- 0.71); assay type: functional
HT-29 [7] = experiment: Induction of spindle assembly checkpoint in human HT-29 cells assessed as mitotic index after 8 hrs by immunostaining assay (reference value: 2.81 +/- 0.82); assay type: functional
HT-29 [8] = experiment: Induction of spindle assembly checkpoint in human HT-29 cells assessed as mitotic index after 4 hrs by immunostaining assay (reference value: 3.13 +/- 1.01); assay type: functional
HT-29 [9] = experiment: Cell cycle arrest in human HT-29 cells assessed as accumulation at G2/M phase at IC50 after 24 hrs by propidium iodide staining based FACS analysis (reference value: 16.7 +/- 1.55%); assay type: functional
HT-29 [10] = experiment: Cell cycle arrest in human HT-29 cells assessed as accumulation at G0/G1 phase at IC50 after 24 hrs by propidium iodide staining based FACS analysis (reference value: 50.25 +/- 1.19%); assay type: functional
HT-29 [11] = experiment: Cell cycle arrest in human HT-29 cells assessed as accumulation at S phase at IC50 after 24 hrs by propidium iodide staining based FACS analysis (reference value: 33.05 +/- 2.22%); assay type: functional
HT-29 [12] = experiment: Cell cycle arrest in human HT-29 cells assessed as accumulation at G0/G1 phase at 0.18 uM after 24 hrs by propidium iodide staining based FACS analysis (reference value: 50.25 +/- 1.19%); assay type: functional
HT-29 [13] = experiment: Cell cycle arrest in human HT-29 cells assessed as accumulation at S phase at 0.18 uM after 24 hrs by propidium iodide staining based FACS analysis (reference value: 33.05 +/- 2.22%); assay type: functional
HT-29 [14] = experiment: Cell cycle arrest in human HT-29 cells assessed as accumulation at G2/M phase at 0.18 uM after 24 hrs by propidium iodide staining based FACS analysis (reference value: 16.7 +/- 1.55%); assay type: functional
HT-29 [15] = experiment: Upregulation of phosphorylated BubR1 level in human HT-29 cells after 16 hrs by immuno-blot analysis; assay type: functional, cell-based
HT-29 [16] = experiment: Induction of DNA damage in human HT-29 cells assessed as increase in gamma-H2AX protein level after 1 to 2 hrs by Western blot analysis; assay type: functional, cell-based
Summary of the method: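 Total lysates of HT29 cells treated 1 or 2 h, with CPT (2 µM) and DMSO diluent as comparators, immunoblotted for γ-H2AX (15 kDa), with β-actin (42 kDa) as loading control probed on a separate section of the same membrane.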

Tubulin (Sus scrofa) [17] = molecular target: T1, Tubulin (Sus scrofa) (UniProt P02554+P02550); experiment: Induction of porcine neuronal tubulin polymerization at 15 uM after 60 mins by spectrometric analysis; assay type: protein assay
Summary of the method: (§2)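 Cell-free tubulin polymerization run by a commercial kit protocol; assembly followed as rise in absorbance at 340 nm over 60 min at 37 °C, with Taxol as reference.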

HT-29 [18] = experiment: Induction of DNA damage in human HT-29 cells assessed as gamma-H2AX foci formation after 1 to 2 hrs by DAPI staining based indirect immunofluorescence assay; assay type: functional, cell-based
Summary of the method: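 HT29 cells treated 1 or 2 h alongside CPT (2 µM) and DMSO diluent, fixed, immunostained with mouse monoclonal anti-γ-H2AX (clone JBW301, 1:1500) and counterstained with DAPI for DNA; γ-H2AX foci scored by indirect immunofluorescence.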

Tubulin (Sus scrofa) [19] = molecular target: T1, Tubulin (Sus scrofa); experiment: Induction of porcine neuronal tubulin polymerization at 10 uM after 60 mins by spectrometric analysis; assay type: protein assay; summary of the method: as §2
HT-29 [20] = experiment: Induction of DNA damage in human HT-29 cells assessed as increase in gamma-H2AX protein level at 2 uM after 1 to 2 hrs by Western blot analysis; assay type: functional, cell-based
Summary of the method: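 HT29 cells treated 1 or 2 h, DMSO as diluent control. Total lysates immunoblotted for γ-H2AX (15 kDa), with β-actin (42 kDa) as loading reference; both probed on separate sections of one membrane.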

HT-29 [21] = experiment: Induction of DNA damage in human HT-29 cells assessed as gamma-H2AX foci formation at 2 uM after 1 to 2 hrs by DAPI staining based indirect immunofluorescence assay; assay type: functional, cell-based
Summary of the method: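 HT29 cells exposed 1 or 2 h, DMSO as diluent control. After fixation, cells immunostained with mouse monoclonal anti-γ-H2AX (clone JBW301, 1:1500) and DNA counterstained with DAPI. γ-H2AX foci scored by indirect immunofluorescence.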

T1 sequence (P02550 whole entry, looked up): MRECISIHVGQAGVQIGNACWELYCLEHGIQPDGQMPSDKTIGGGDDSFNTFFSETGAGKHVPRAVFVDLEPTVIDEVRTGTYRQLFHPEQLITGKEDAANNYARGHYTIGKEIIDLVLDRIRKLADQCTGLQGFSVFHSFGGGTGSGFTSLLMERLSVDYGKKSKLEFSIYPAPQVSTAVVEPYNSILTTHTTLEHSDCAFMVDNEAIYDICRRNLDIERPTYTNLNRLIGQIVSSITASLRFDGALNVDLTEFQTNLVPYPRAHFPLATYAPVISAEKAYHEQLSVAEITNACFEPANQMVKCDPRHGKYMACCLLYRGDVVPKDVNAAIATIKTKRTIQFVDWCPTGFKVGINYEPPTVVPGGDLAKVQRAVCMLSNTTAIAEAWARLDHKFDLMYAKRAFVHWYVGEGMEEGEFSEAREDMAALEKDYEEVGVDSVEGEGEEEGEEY
T1 sequence (P02554 whole entry, looked up): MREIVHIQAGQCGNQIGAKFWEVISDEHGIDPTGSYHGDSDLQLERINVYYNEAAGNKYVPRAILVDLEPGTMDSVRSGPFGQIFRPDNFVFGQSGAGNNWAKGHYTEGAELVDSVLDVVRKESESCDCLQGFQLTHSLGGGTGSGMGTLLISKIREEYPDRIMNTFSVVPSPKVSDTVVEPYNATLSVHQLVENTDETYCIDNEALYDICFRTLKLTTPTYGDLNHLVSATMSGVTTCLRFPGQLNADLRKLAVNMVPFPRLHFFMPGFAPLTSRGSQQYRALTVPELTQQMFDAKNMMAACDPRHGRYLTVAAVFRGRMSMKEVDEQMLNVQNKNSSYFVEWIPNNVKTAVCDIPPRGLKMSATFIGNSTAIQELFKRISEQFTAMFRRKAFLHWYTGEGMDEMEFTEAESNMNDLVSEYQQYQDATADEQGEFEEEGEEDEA

Row | SMILES | IC50 (MCF7 [2]) [µM] | IC50 (HeLa) [µM] | IC50 (A549) [µM] | IC50 (HT-29 [3]) [µM] | IC50 [4] [µM] | also measured
1 | O=c1c2cc(Cl)ccc2nc(/C=C/c2ccccc2)n1-c1ncccn1 |  |  |  |  |  | IC50 (MCF7 [1]): 340 nM; IC50 (CA46): 1000 nM
2 | O=c1[nH]c(CSC(=S)NCc2ccccc2F)nc2ccccc12 | 20.5 | 13.2 | 21.2 | 16.4 | 20.3 | 
3 | O=c1[nH]c(CSC(=S)NCc2cccnc2)nc2ccccc12 | 20.2 | 11 | 14.8 | 14.2 | 11.2 | 
4 | Cc1ccc(CNC(=S)SCc2nc3ccccc3c(=O)[nH]2)cc1 | 21.4 | 20.7 | 32.6 | 16.3 | 23.2 | 
5 | COC(=O)Nc1nc2cc(C(=O)c3cccs3)ccc2[nH]1 [NOCODAZOLE] |  |  |  |  |  | Activity_index (HT-29 [5]): 64.81; Activity_index (HT-29 [6]): 5.22; Activity_index (HT-29 [7]): 25.61; Activity_index (HT-29 [8]): 11.4
6 | O=c1[nH]cc(F)c(=O)[nH]1 [FLUOROURACIL] |  |  |  |  |  | Activity (HT-29 [9]): 3.48%; Activity (HT-29 [10]): 5.42%; Activity (HT-29 [11]): 91.11%; Activity_index (HT-29 [5]): 0.23; Activity_index (HT-29 [6]): 2.28; Activity_index (HT-29 [7]): 0.29; Activity_index (HT-29 [8]): 2.09
7 | O=c1[nH]c(CSC(=S)NCc2ccc([N+](=O)[O-])cc2)nc2ccccc12 | 19.3 | 28.4 | 11.4 | 17.2 | 16.4 | 
8 | COc1cc(CNC(=S)SCc2nc3ccccc3c(=O)[nH]2)cc(OC)c1OC | 8.97 | 22.9 | 10.4 | 7.16 | 17.3 | 
9 | CC(=O)O[C@H]1C(=O)[C@@]2(C)[C@H]([C@H](OC(=O)c3ccccc3)[C@]3(O)C[C@H](OC(=O)[C@H](O)[C@@H](NC(=O)c4ccccc4)c4ccccc4)C(C)=C1C3(C)C)[C@]1(OC(C)=O)CO[C@@H]1C[C@@H]2O [PACLITAXEL] |  |  |  |  |  | Activity (HT-29 [12]): 1.7%; Activity (HT-29 [13]): 17.6%; Activity (HT-29 [14]): 80.71%; Activity (HT-29 [15]): Active
10 | O=c1[nH]c(CSC(=S)NCc2cccs2)nc2ccccc12 | 23.9 | 26.1 | 25.7 | 16.1 | 16.1 | 
11 | O=c1[nH]c(CSC(=S)NCc2ccccc2)nc2ccccc12 | 31.3 | 10.7 | 23.7 | 14.5 | 18.1 | 
12 | O=c1[nH]c(CSC(=S)NCc2ccc(F)cc2F)nc2ccccc12 | 20.4 | 20.1 | 30.6 | 15.7 | 22.3 | 
13 | COc1ccccc1CNC(=S)SCc1nc2ccccc2c(=O)[nH]1 | 14.8 | 16.5 | 12 | 12.3 | 30.6 | 
14 | O=c1[nH]c(CSC(=S)NCc2ccccn2)nc2ccccc12 | > 50 | > 50 | > 50 | > 50 | > 50 | 
15 | COc1ccc(CNC(=S)SCc2nc3ccccc3c(=O)[nH]2)cc1 | 10.9 | 12.2 | 7.27 | 5.53 | 22.7 | Activity (HT-29 [16]): inactive; Activity (Tubulin (Sus scrofa) [17]): Active; Activity (HT-29 [9]): 55.31%; Activity (HT-29 [10]): 16.45%; Activity (HT-29 [11]): 28.25%; Activity_index (HT-29 [5]): 37.85; Activity (HT-29 [18]): inactive; Activity (Tubulin (Sus scrofa) [19]): inactive; Activity_index (HT-29 [6]): 4.66; Activity_index (HT-29 [7]): 10.15; Activity_index (HT-29 [8]): 7.75; Activity (HT-29 [15]): Active
16 | CC[C@@]1(O)C(=O)OCc2c1cc1n(c2=O)Cc2cc3ccccc3nc2-1 [CAMPTOTHECIN] |  |  |  |  |  | Activity (HT-29 [20]): Active; Activity_index (HT-29 [6]): 1.55; Activity_index (HT-29 [7]): 0.33; Activity_index (HT-29 [8]): 1.11; Activity (HT-29 [21]): Active
17 | O=c1[nH]c(CSC(=S)NCc2ccc(F)cc2)nc2ccccc12 | 17.4 | 21.2 | 10.7 | 18.6 | 20.1 | 
18 | O=c1[nH]c(CSC(=S)NCc2ccc(C(F)(F)F)nc2)nc2ccccc12 | 19.2 | 28.4 | 12.9 | 16.5 | 16.7 | 
19 | O=c1[nH]c(CSC(=S)NCc2ccc(Cl)cc2)nc2ccccc12 | > 50 | > 50 | > 50 | > 50 | > 50 | 
20 | COc1ccc(CNC(=S)SCc2nc3ccccc3c(=O)[nH]2)c(OC)c1 | 13.5 | 16 | 10.5 | 10.1 | 25.5 | 
21 | O=c1[nH]c(CSC(=S)NCc2ccc(Br)cc2)nc2ccccc12 | 39.2 | 22.9 | 18.2 | 32.3 | 45.3 | 
22 | O=c1[nH]c(CSC(=S)NCc2ccc(Cl)cc2Cl)nc2ccccc12 | > 50 | 29 | 12.8 | 11.4 | 29.7 | 
23 | O=c1[nH]c(CSC(=S)NCc2ccncc2)nc2ccccc12 | 16.1 | 12.5 | 6.13 | 16 | 6.67 | 
24 | O=c1[nH]c(CSC(=S)NCc2ccc3c(c2)OCO3)nc2ccccc12 | 21.7 | 20.3 | 44.6 | 19.3 | 34.2 | 
25 | O=c1[nH]c(CSC(=S)NCc2ccco2)nc2ccccc12 | > 50 | 31.2 | 42.6 | 33.7 | 24.6 | 
